This note sets out measurements from PubChem BioAssay AID493079 (The Scripps Research Institute Molecular Screening Center, 2011).

The IC50 is the point on the concentration scale where inhibition reaches its midpoint.

Active and inactive are the calls of the source.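 The calls were made as follows: active = IC50 of 10 µM or lower for blocking Epstein-Barr viral protein EBNA-1 from binding DNA; inactive = IC50 above 10 µM.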 Some results are limits rather than exact numbers.

This assay deals with EBNA-1 DNA-binding domain (Epstein-Barr virus). Nature of the assay: EBNA-1 DNA-binding inhibitor potency, late-stage follow-up, biochemical, fluorescence polarization, dose response, assay provider data (AID 493079). Particulars: recombinant EBNA1 DBD, Cy5-DNA fluorescence polarization. In outline: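 Assay system: EBNA-1 DBD (aa 448-610), E. coli-expressed; Probe or stimulus: Cy5-labelled DNA hairpin probe, 36-bp oligonucleotide; Measured by: Cy5 fluorescence polarization; Compound: dose-response series of powder compound samples.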
Background: Polarisation of emitted light reports the rotation of a fluorescent probe.
Regarding `Cc1cc(C(=O)CSc2nnnn2-c2cccc(F)c2)c(C)n1CC1CCCO1` (stereo not given), the IC50 is > 148 µM (inactive). In the case of `CS(=O)(=O)c1ccc2nc(NC(=O)c3ccccc3Cl)sc2c1` it was > 148 µM (inactive). In the case of `Cc1cccc(-n2nnnc2SCC(=O)c2cc(C)n(CC3CCCO3)c2C)c1` (stereo not given) it was > 148 µM (inactive); in that of `COc1ccc2sc(NC(=O)c3ccc(C)c(C)c3)nc2c1`, > 148 µM (inactive). As to `COc1ccc(-n2nnnc2SCC(=O)c2cc(C)n(CC3CCCO3)c2C)cc1` (stereo not given), the IC50 result is “inactive”.

Take `Cc1cccc(C(=O)Nc2nc3ccc(S(C)(=O)=O)cc3s2)c1`: the IC50 result is “inactive”. For `O=C(CSc1nnnn1-c1ccccc1)c1ccn(CC2CCCO2)c1` (stereo not given), the IC50 was > 148 µM (inactive). In the case of `CS(=O)(=O)c1ccc2nc(NC(=O)c3cccc(F)c3)sc2c1` it was > 148 µM (inactive).

Consider `Cc1ccccc1C(=O)Nc1nc2ccc(S(C)(=O)=O)cc2s1`, for which the IC50 is > 148 µM (inactive).

Regarding `COc1ccc(C(=O)Nc2nc3ccc(S(C)(=O)=O)cc3s2)cc1`, the IC50 result is “inactive”. As for `CS(=O)(=O)c1ccc2nc(NC(=O)c3ccccc3F)sc2c1`, the IC50 is > 148 µM (inactive).

Consider `CS(=O)(=O)c1ccc2nc(NC(=O)c3ccc(Cl)cc3)sc2c1`, for which the IC50 result was “inactive”. For `Cc1ccc(C(=O)Nc2nc3cc(F)ccc3s2)cc1C`, the IC50 was > 148 µM (inactive). In the case of `Cc1cc(C(=O)CSc2nnnn2-c2ccccc2)c(C)n1C` it was “inactive”; in that of `Cc1cc(C(=O)CSc2nnnn2C2CC2)c(C)n1CC1CCCO1` (stereo not given), “inactive”; in that of `CS(=O)(=O)c1ccc2nc(NC(=O)c3cccc(Cl)c3)sc2c1`, > 148 µM (inactive). For `COc1cccc2sc(NC(=O)c3ccc(C)c(C)c3)nc12`, the IC50 is > 148 µM (inactive). In the case of `Cc1ccc(C(=O)Nc2nc3ccc(S(C)(=O)=O)cc3s2)cc1`, the IC50 is > 148 µM (inactive). For `Cc1cc(C(=O)CSc2nnnn2-c2ccc(Cl)cc2)c(C)n1CC1CCCO1` (stereo not given), the IC50 was > 148 µM (inactive).

For the molecule `CCn1c(C)cc(C(=O)CSc2nnnn2-c2ccccc2)c1C`, the IC50 was > 148 µM (inactive). In the case of `Cc1ccccc1-n1nnnc1SCC(=O)c1cc(C)n(CC2CCCO2)c1C` (stereo not given) it was > 148 µM (inactive); in that of `COCCn1c(C)cc(C(=O)CSc2nnnn2-c2ccccc2)c1C`, > 148 µM (inactive).

`COc1ccccc1C(=O)Nc1nc2ccc(S(C)(=O)=O)cc2s1`: the IC50 was > 148 µM (inactive).

On to `COc1cccc(C(=O)Nc2nc3ccc(S(C)(=O)=O)cc3s2)c1`, for which the IC50 result was “inactive”. With `COc1ccc2nc(NC(=O)c3ccc(C)c(C)c3)sc2c1`, the IC50 is > 148 µM (inactive). In the case of `Cc1ccc(-n2nnnc2SCC(=O)c2cc(C)n(CC3CCCO3)c2C)cc1` (stereo not given), the IC50 is 5.47 µM. In the case of `Cc1cc(C(=O)CSc2nnnn2C)c(C)n1CC1CCCO1` (stereo not given) it was > 148 µM (inactive).

Regarding `Cc1cc(C(=O)CSc2nnnn2-c2ccccc2)c(C)n1Cc1cccs1`, the IC50 was > 148 µM (inactive). In the case of `Cc1ccc(C(=O)Nc2nc3ccc(Br)cc3s2)cc1C` it was > 148 µM (inactive); in that of `Cc1ccc(C(=O)Nc2nc3cc(Br)ccc3s2)cc1C`, > 148 µM (inactive).
